Measured values as given in ChEMBL document CHEMBL4024804 (J Med Chem, 2018).
Active and inactive are the calls of the source. The calls are words filed in the database; no cut-off is given here.

Experiments:
[1] = system: A-375; experiment: Cytotoxicity against human A375 cells after 72 hrs by MTS assay; format: functional, cell-based; details: A-375, 72 h
Method in brief: (§1)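 Melanoma cells grown in DMEM with 10% FBS and seeded at 1800–3500 cells per well, then incubated overnight. Cells treated for 72 h with 10 concentrations from 0.03 nM to 1 μM, with DMSO vehicle, in four replicates. MTS added for at least 1 h at 37 °C and absorbance read at 490 nm. IC50 obtained by nonlinear regression.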

[2] = system: M14; experiment: Cytotoxicity against human M14 cells after 72 hrs by MTS assay; format: functional, cell-based; details: M14, 72 h; method in brief: as §1
[3] = system: RPMI-7951; experiment: Cytotoxicity against human RPMI7951 cells after 72 hrs by MTS assay; format: functional, cell-based; details: RPMI-7951, 72 h; method in brief: as §1
[4] = system: Liver; experiment: Half life in human liver microsomes by UPLC-MS analysis; format: ADME, microsome
Method in brief: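 Compound at 10 mM in DMSO diluted into human liver microsomes (0.6381 mg/mL protein) in 0.1 M potassium phosphate pH 7.4 with EDTA. NADPH regenerating system added, incubated at 37 °C for 0–4 h in triplicate. Quenched with cold acetonitrile containing warfarin as internal standard, analysed by UPLC–MS SIR. ke from log-linear regression; t1/2 = ln 2/ke.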

[5] = species: Homo sapiens; experiment: Inhibition of tubulin polymerization in human WM164 cells assessed as fragmentation of microtubules at 100 nM after 18 hrs using DAPI by immunofluorescence-based confocal microscopic method; format: cell-based
Method in brief: (§2)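 WM164 cells on glass coverslips (125 000 cells/well), incubated overnight, treated 18 h with 100 nM compound or DMSO vehicle. Stained with anti-α-tubulin and Alexa Fluor 647 anti-mouse IgG, mounted in DAPI-containing medium, and imaged by confocal microscopy.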

[6] = species: Homo sapiens; experiment: Inhibition of tubulin polymerization in human WM164 cells assessed as decrease in polymeric tubulin filaments at 100 nM after 18 hrs using DAPI by immunofluorescence-based confocal microscopic method; format: cell-based; method in brief: as §2
[7] = species: Homo sapiens; experiment: Inhibition of tubulin polymerization in human WM164 cells assessed as increase in cytoplasmic soluble tubulin levels at 100 nM after 18 hrs using DAPI by immunofluorescence-based confocal microscopic method; format: cell-based; method in brief: as §2
[8] = system: A-375; experiment: Antimigratory activity in human A375 cells assessed as wound closure at 5 nM after 22 hrs (reference value: 60.7 +/- […]); format: functional
[9] = system: RPMI-7951; experiment: Antimigratory activity in human RPMI7951 cells assessed as wound closure at 5 nM after 18 hrs (reference value: 71.8 +/- 1.8%); format: functional
[10] = system: A-375; experiment: Antimigratory activity in human A375 cells assessed as wound closure at 25 nM after 22 hrs (reference value: 60.7 +/- […]); format: functional
[11] = system: RPMI-7951; experiment: Antimigratory activity in human RPMI7951 cells assessed as wound closure at 25 nM after 18 hrs (reference value: 71.8 +/- 1.8%); format: functional
[12] = Acute toxicity in nude mouse administered as qd for 5 days; details: in vivo
Method in brief: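 Nude mice, 6–8 weeks old; compound formulated in PEG300 and given as five continuous daily administrations, then monitored for acute toxicity. A single-dose acute MTD was estimated first.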

[13] = system: A-375; experiment: Antitumor activity against human A375 cells xenografted in nude mouse assessed as tumor growth inhibition at 15 mg/kg, ip administered every other day for 2 weeks relative to control; format: functional; details: A-375, ip, 336 h, read-out: TGI
Method in brief: (§3)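 Nude mice 6–8 weeks old; 2 × 10^6 A375 cells in FBS-free medium with Matrigel injected sc into dorsal flank. At about 100 mm3 mice were randomized, n = 8. Drug in 2:1 PEG300/PBS given ip every other day. Volume measured by caliper three times weekly (a × b2 × 0.5).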

[14] = system: A-375; experiment: Antitumor activity against human A375 cells xenografted in nude mouse assessed as tumor growth inhibition at 30 mg/kg, ip administered every other day for 2 weeks relative to control; format: functional; details: A-375, ip, 336 h, read-out: TGI; method in brief: as §3
[15] = system: A-375; experiment: Antitumor activity against human A375 cells xenografted in nude mouse assessed as decrease in tumor weight at 15 mg/kg, ip administered every other day for 2 weeks; format: functional, organism-based
Method in brief: (§4)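 Nude mice (6–8 weeks) injected subcutaneously in dorsal flank with 2 × 10^6 A375 cells in Matrigel. At ~100 mm3, randomized (n = 8). Compound given ip every other day in 2:1 PEG300/PBS; vehicle equal parts PEG300/PBS. Tumors weighed at sacrifice; mean ± SEM, ANOVA with Dunnett's test versus vehicle.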

[16] = system: A-375; experiment: Antitumor activity against human A375 cells xenografted in nude mouse assessed as decrease in tumor weight at 30 mg/kg, ip administered every other day for 2 weeks; format: functional, organism-based; details: 30 mg/kg; method in brief: as §4
[17] = system: A-375; experiment: Induction of apoptosis in human A375 cells xenografted in nude mouse assessed as increase in cleaved caspase-3 levels at 15 mg/kg, ip administered every other day for 2 weeks by immunohistochemical analysis; format: functional, organism-based
Method in brief: (§5)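 Formalin-fixed, paraffin-embedded A375 xenograft tumors from mice dosed ip every other day (2:1 PEG300/PBS). Serial sections immunostained with rabbit anti-cleaved caspase 3 antibody by the ABC-DAB method.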

[18] = system: A-375; experiment: Induction of apoptosis in human A375 cells xenografted in nude mouse assessed as increase in cleaved caspase-3 levels at 30 mg/kg, ip administered every other day for 2 weeks by immunohistochemical analysis; format: functional, organism-based; method in brief: as §5
[19] = system: A-375; experiment: Induction of morphological changes in human A375 cells xenografted in nude mouse assessed as less microvessel density at 15 mg/kg, ip administered every other day for 2 weeks by immunohistochemical analysis; format: functional, organism-based
[20] = system: A-375; experiment: Induction of morphological changes in human A375 cells xenografted in nude mouse assessed as less microvessel density at 30 mg/kg, ip administered every other day for 2 weeks by immunohistochemical analysis; format: functional, organism-based
[21] = system: PC-3; experiment: Cytotoxicity against human PC3 cells after 72 hrs by MTS assay; format: functional, cell-based; details: PC-3, 72 h
Method in brief: (§6)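 Cells treated 72 h at 10 concentrations, 0.03 nM–1 μM, n = 4. MTS read at 490 nm; IC50 by nonlinear regression. RI = resistant IC50 / parental IC50.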

[22] = Cytotoxicity against human PC3-TxR cells after 72 hrs by MTS assay; format: functional, cell-based; method in brief: as §6
[23] = Resistance index, ratio of IC50 for human PC3-TxR cells to IC50 for human PC3 cells; format: functional
Method in brief: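 Cells were treated 72 h with 10 concentrations from 0.03 nM to 1 μM, four replicates, A490 read. IC50 by nonlinear regression. RI = IC50 resistant / IC50 parental.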

[24] = system: DU-145; experiment: Cytotoxicity against human DU145 cells after 72 hrs by MTS assay; format: functional, cell-based; details: DU-145, 72 h; method in brief: as §6
[25] = Cytotoxicity against human DU145-TxR cells after 72 hrs by MTS assay; format: functional, cell-based; method in brief: as §6
[26] = Resistance index, ratio of IC50 for human DU145-TxR cells to IC50 for human DU145 cells; format: functional; method in brief: as §6
[27] = Antitumor activity against human PC3-TxR cells xenografted in nude mouse assessed as tumor growth inhibition at 30 mg/kg, ip administered every other day for 3 weeks; format: functional; details: 504 h, read-out: TGI
Method in brief: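 Nude mice 6–8 weeks old; 2.5 × 10^6 PC-3/TxR cells with Matrigel injected sc into dorsal flank. […] At about 100 mm3 mice were randomized, n = 7. Drug in 2:1 PEG300/PBS given ip every other day. Caliper volume a × b2 × 0.5. TGI computed from start and end mean volumes relative to the vehicle group.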

[28] = system: RPMI-7951; experiment: Antimigratory activity in human RPMI7951 cells after 18 hrs by wound healing assay; format: functional, cell-based
Method in brief: (§7)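 A375 and RPMI7951 monolayers seeded overnight (200 000 cells/well, triplicate), scratched with a pipet tip, washed, then given medium with 5 or 25 nM compound; untreated control wells. Imaged at 0 h and at 18 h (RPMI7951) or 22 h (A375); wound channel area measured and percent closure calculated. Dunnett's test versus control.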

[29] = system: A-375; experiment: Antimigratory activity in human A375 cells after 22 hrs by wound healing assay; format: functional, cell-based; method in brief: as §7
[30] = system: Tubulin (Sus scrofa); experiment: Inhibition of tubulin (porcine brain) polymerization measured every min for 50 mins

SMILES: COc1ccc2c(c1)CCCN2c1nc(Cl)nc2ncccc12
- IC50 [1]: 5.6 nM
- IC50 [2]: 5.5 nM
- IC50 [3]: 8.2 nM
- t1/2 [4]: 1.4 h
- inhibition [5]: Active
- inhibition [6]: Active
- inhibition [7]: Active
- Activity [8]: 36.4%
- Activity [9]: 46.4%
- Activity [10]: 16.9%
- Activity [11]: 25.5%
- MTD at 120 h [12]: 50 mg/kg
- inhibition in vivo at 15 mg/kg [13]: 57.1%
- inhibition in vivo at 30 mg/kg [14]: 72.3%
- Activity [15]: Active
- Activity [16]: Active
- Activity [17]: Active
- Activity [18]: Active
- Activity [19]: Active
- Activity [20]: Active
- IC50 [21]: 12.7 nM
- IC50 [22]: 8.7 nM
- Ratio IC50 [23]: 0.7
- IC50 [24]: 18.3 nM
- IC50 [25]: 19.9 nM
- Ratio IC50 [26]: 1.1
- inhibition in vivo at 30 mg/kg [27]: 55.6%
- Activity [28]: Dose-dependent effect
- Activity [29]: Dose-dependent effect
- inhibition [30]: Dose-dependent effect
